From ChEMBL document CHEMBL3627648, “Synthesis and biochemical evaluation of benzoylbenzophenone thiosemicarbazone analogues as potent and selective inhibitors of cathepsin L” (Bioorg Med Chem, 2015)
Calls of active or inactive are those of the source. No cut-off for these calls is given here.

Legend:
[1] = target: T1, Procathepsin L (Homo sapiens, UniProt P07711); test: Inhibition of human liver cathepsin L using Z-FR-AMC as substrate measured every 15 sec for 5 mins by fluorescence assay
Target sequence in this assay (P07711 whole entry): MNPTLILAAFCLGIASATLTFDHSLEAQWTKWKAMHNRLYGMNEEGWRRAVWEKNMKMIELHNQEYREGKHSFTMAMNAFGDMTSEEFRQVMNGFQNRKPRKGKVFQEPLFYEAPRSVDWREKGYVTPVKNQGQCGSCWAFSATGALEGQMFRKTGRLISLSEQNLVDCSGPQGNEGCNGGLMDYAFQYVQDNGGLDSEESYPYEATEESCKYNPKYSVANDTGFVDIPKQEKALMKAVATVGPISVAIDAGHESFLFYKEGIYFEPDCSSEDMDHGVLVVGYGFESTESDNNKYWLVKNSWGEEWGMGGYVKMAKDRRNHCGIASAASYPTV

[2] = target: Cathepsin B (Homo sapiens, UniProt P07858); test: Inhibition of human liver cathepsin B using Z-RR-AMC as substrate after 5 mins by fluorescence assay
Procedure, shortened: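 Human liver cathepsin B (1 nM) was pre-incubated 5 min at 37 °C with inhibitor (final 10 µM to 10 pM). Substrate was 60 µM Z-RR-AMC in 120 mM sodium potassium phosphate pH 6.0 with 1 mM EDTA, 3 mM DTT, 0.01% Brij 35 and 2% DMSO. AMC fluorescence (ex 355/em 460 nm) was read for 5 min at 37 °C.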

[3] = system: MDA-MB-231; test: Antiinvasive activity in human MDA-MB-231 cells at 10 uM after 24 hrs by inverted microscopic analysis; assay type: functional; details: MDA-MB-231, 24 h
Procedure, shortened: (§1)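 MDA-MB-231 cells at 80% confluence, 50,000 per Matrigel-coated insert (8 µm PET membrane) in DMEM with 10 or 25 µM compound and 2% DMSO. The lower chamber held DMEM with 10% FBS as chemoattractant. After 24 h at 37 °C in 5% CO2, invaded cells were methanol-fixed, Diff-stained and counted by hand in ten fields at 40x. Values were normalised to the 2% DMSO vehicle; triplicate.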

[4] = system: HUVEC; test: Cytotoxicity against HUVEC cells after 48 hrs by SRB assay; assay type: cell-based; details: human
Procedure, shortened: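 SRB growth assay: HUVECs (pooled donors, passage ≤5) plated at 9,000 cells/well for 24 h, then exposed to ten-fold serial dilutions for 48 h. Cells were TCA-fixed and stained with 0.4% SRB, and absorbance read at 540 nm normalised to 630 nm.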

[5] = system: MDA-MB-231; test: Antiinvasive activity in human MDA-MB-231 cells at 25 uM after 24 hrs by inverted microscopic analysis; assay type: functional; details: for inhibition at 25 µM: MDA-MB-231, 24 h; procedure, shortened: as §1
[6] = system: MDA-MB-231; test: Antimigrative activity in human MDA-MB-231 cells at 25 uM after 24 hrs by inverted microscopic analysis; assay type: functional; details: MDA-MB-231, 24 h
Procedure, shortened: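 Transwell migration of MDA-MB-231 cells, run as for invasion but on 8 µm pore inserts without Matrigel. Each insert held 50,000 cells in DMEM with 25 µM compound and 2% DMSO, with 10% FBS DMEM below. After 24 h at 37 °C, cells were fixed, stained and counted by microscope. Values were normalised to the DMSO vehicle; triplicate.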

[7] = target: T1, Procathepsin L; test: Inhibition of human liver cathepsin L using Z-FR-AMC as substrate at 10000 nM measured every 15 sec for 5 mins by fluorescence assay
Procedure, shortened: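 Human liver cathepsin L (1 nM) was pre-incubated 5 min at 25 °C with 10 µM inhibitor or vehicle. Substrate was 50 µM Z-FR-AMC in 100 mM NaOAc pH 5.5 with 1 mM EDTA, 3 mM DTT, 0.01% Brij 35 and 2% DMSO.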
Target sequence in this assay (P07711 114-333 limits assumed): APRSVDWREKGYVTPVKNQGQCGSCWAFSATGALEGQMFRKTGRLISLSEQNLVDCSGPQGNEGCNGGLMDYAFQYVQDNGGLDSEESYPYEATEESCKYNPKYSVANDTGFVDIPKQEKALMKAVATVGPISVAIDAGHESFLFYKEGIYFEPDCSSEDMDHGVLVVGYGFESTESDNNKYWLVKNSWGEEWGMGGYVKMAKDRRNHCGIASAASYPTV

[8] = Antiinvasive activity in human PC3-ML cells at 5 uM after 24 hrs by microscopic analysis; assay type: functional
Procedure, shortened: (§2)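 PC-3ML cells, a metastatic PC-3 subline, were seeded in serum-free medium into Matrigel-coated invasion inserts, with 10% FBS medium in the bottom chamber. At 24 h, cells that reached the membrane underside were stained and counted by microscope. Mean and standard error come from 3-5 independent experiments.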

[9] = Antiinvasive activity in human PC3-ML cells at 1 uM after 24 hrs by microscopic analysis; assay type: functional; procedure, shortened: as §2
[10] = system: Mus musculus; test: Toxicity in C3H mouse derived mammary cancer cells implanted CDF1 mouse assessed as drug tolerability at 20 mg/kg, ip administered 5 consecutive days starting either on day of tumor implantation or when tumors reached 200 mm'3; assay type: organism-based, Cancer cell lines; details: in vivo
[11] = Antitumor activity against C3H mouse derived mammary cancer cells implanted in CDF1 mouse assessed as time taken for tumors to reach 500 mm'3 at 20 mg/kg, ip administered 5 consecutive days starting either on day of tumor implantation or when tumors reached 200 mm'3 (reference value: 20.1 +/- 0.6 days); assay type: functional, Cancer cell lines
Procedure, shortened: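 Female CDF1 mice, 10-14 weeks old, had minced C3H mammary carcinoma tissue (5-10 µl) implanted in the right rear foot. Dosing was 20 mg/kg i.p. at 0.02 ml/g, dissolved in Tween80 and diluted to 10% with saline, given daily for 5 days. Tumour volume was followed daily to find days to reach 500 mm3. Groups had 5-8 mice; mean ±1 S.E.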

[12] = Antiinvasive activity in human PC3-ML cells at 25 uM after 24 hrs by microscopic analysis; assay type: functional; procedure, shortened: as §2
[13] = Antiinvasive activity in human PC3-ML cells at 10 uM after 24 hrs by microscopic analysis; assay type: functional; procedure, shortened: as §2

IC50 [1] [µM] | IC50 [2] [µM] | Compound | GI50 [4] [µM] | further results
0.056 | > 10 | NC(=S)N/N=C(\c1ccccc1)c1cc(C(=O)c2ccccc2)cc(C(=O)c2ccccc2)c1 | – | –
– | – | CC(C)C[C@H](NC(=O)[C@@H]1O[C@H]1C(=O)O)C(=O)NCCCCN=C(N)N | – | inhibition at 10 µM [3]: 60%
0.00812 | > 10 | NC(=S)N/N=C(\c1cc(Br)cc(C(=O)c2ccccc2F)c1)c1ccccc1F | > 85.9 | inhibition [5]: Active; inhibition at 25 µM [6]: > 50%; inhibition at 10 µM [3]: 70%
1.52 | > 10 | NC(=S)N/N=C(\c1ccc(Br)cc1)c1cccc(C(=O)c2ccc(Br)cc2)c1 | – | –
5.12 | > 10 | COc1ccc(C(=O)c2cccc(/C(=N/NC(N)=S)c3ccc(OC)cc3)c2)cc1 | – | –
10.3 | > 10 | NC(=S)N/N=C(\c1cccc(Br)c1)c1cc(Br)cc(C(=O)c2cccc(Br)c2)c1 | – | –
0.0238 | > 10 | NC(=S)N/N=C(\c1ccccc1)c1cccc(C(O)c2ccccc2)c1 (stereo not given) | – | –
– | – | CC(=O)O[C@H]1C(=O)[C@@]2(C)[C@H]([C@H](OC(=O)c3ccccc3)[C@]3(O)C[C@H](OC(=O)[C@H](O)[C@@H](NC(=O)c4ccccc4)c4ccccc4)C(C)=C1C3(C)C)[C@]1(OC(C)=O)CO[C@@H]1C[C@@H]2O [PACLITAXEL] | 0.00148 | –
0.0716 | > 10 | NC(=S)N/N=C(\c1cccc(O)c1)c1cc(Br)cc(C(=O)c2cccc(O)c2)c1 | 13.3 | –
> 10 | > 10 | CC(C)Oc1ccc(C(=O)c2cccc(/C(=N/NC(N)=S)c3ccc(OC(C)C)cc3)c2)cc1 | – | –
> 10 | > 10 | NC(=S)N/N=C(\c1ccc(Br)cc1)c1cccc(/C(=N/NC(N)=S)c2ccc(Br)cc2)c1 | – | –
10 | > 10 | NC(=S)N/N=C(\c1cccc(Br)c1)c1cc(O)cc(C(=O)c2cccc(Br)c2)c1 | – | inhibition [7]: 56.9%
0.654 | > 10 | Cc1cccc(C(=O)c2cccc(/C(=N/NC(N)=S)c3cccc(C)c3)c2)c1 | – | –
– | – | COc1cccc2c1C(=O)c1c(O)c3c(c(O)c1C2=O)C[C@@](O)(C(=O)CO)C[C@@H]3O[C@H]1C[C@H](N)[C@H](O)[C@H](C)O1 [DOXORUBICIN] | 0.0268 | –
0.0144 | > 10 | NC(=S)N/N=C(\c1ccc(F)cc1)c1cccc(C(=O)c2ccc(F)cc2)c1 | > 126 | inhibition at 5 µM [8]: 92%; inhibition at 1 µM [9]: 59%; inhibition at 25 µM [5]: 60%; inhibition at 25 µM [6]: > 50%; inhibition at 10 µM [3]: 15%
0.00985 | > 10 | NC(=S)N/N=C(\c1ccccc1)c1cccc(C(=O)c2ccccc2)c1 | 53.3 | Activity [10]: Non-toxic; Time [11]: 22.1 days; inhibition at 25 µM [12]: 53%; inhibition at 10 µM [13]: 37%; inhibition at 25 µM [5]: 30%; inhibition at 25 µM [6]: 80%
0.34 | > 10 | NC(=S)N/N=C(\c1ccc(O)cc1)c1cccc(C(=O)c2ccc(O)cc2)c1 | – | –
